Measurements: ChEMBL document CHEMBL1275396 (J Med Chem, 2010)

How the values were obtained:
[1] = molecular target: Neuronal acetylcholine receptor; alpha4/beta2 (Rattus norvegicus, UniProt P09483+P12390); experiment: Displacement of [3H]epibatidine from rat alpha4beta2 nAChR expressed in […] cells after 3 hrs; type: cell-based
[2] = molecular target: T1, Neuronal acetylcholine receptor; alpha3/beta4 (Rattus norvegicus, UniProt P04757+P12392); experiment: Displacement of [3H]epibatidine from rat alpha3beta4 nAChR expressed in […] cells after 3 hrs; type: cell-based
T1 sequence (P04757 whole entry): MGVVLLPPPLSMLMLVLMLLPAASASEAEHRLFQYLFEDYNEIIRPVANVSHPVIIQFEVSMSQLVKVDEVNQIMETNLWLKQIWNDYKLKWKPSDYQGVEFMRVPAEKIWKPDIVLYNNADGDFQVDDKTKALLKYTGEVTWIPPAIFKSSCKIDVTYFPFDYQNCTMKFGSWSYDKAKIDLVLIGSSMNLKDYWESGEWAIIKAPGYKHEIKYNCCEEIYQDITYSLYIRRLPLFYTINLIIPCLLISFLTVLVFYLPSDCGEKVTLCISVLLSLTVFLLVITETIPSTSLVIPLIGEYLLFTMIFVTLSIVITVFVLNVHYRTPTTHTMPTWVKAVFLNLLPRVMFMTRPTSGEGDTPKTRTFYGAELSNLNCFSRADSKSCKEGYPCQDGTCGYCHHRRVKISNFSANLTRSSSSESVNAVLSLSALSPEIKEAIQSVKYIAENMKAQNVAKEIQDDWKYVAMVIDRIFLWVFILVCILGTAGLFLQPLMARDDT
T1 sequence (P12392 whole entry): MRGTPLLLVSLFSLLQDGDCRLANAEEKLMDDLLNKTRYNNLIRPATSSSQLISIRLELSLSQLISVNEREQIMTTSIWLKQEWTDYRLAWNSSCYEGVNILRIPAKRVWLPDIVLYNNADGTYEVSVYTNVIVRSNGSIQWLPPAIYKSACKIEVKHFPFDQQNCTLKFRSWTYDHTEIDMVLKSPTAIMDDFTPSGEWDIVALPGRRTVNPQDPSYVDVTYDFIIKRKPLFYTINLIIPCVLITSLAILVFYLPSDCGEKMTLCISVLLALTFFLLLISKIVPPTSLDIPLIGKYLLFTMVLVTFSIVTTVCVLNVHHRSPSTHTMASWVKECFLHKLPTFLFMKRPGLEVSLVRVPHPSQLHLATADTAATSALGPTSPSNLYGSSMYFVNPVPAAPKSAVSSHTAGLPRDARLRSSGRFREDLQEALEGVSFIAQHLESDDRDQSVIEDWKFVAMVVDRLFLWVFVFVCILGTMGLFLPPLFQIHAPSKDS

[3] = molecular target: T1, Neuronal acetylcholine receptor; alpha3/beta4; experiment: Partial agonist activity at rat alpha3beta4 nAChR expressed in […] cells assessed as increase of calcium influx by FLIPR assay; type: functional, cell-based
Procedure, shortened: (§1)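 For functional assays, KXα3β4R2 cells (DMEM, 10% FBS, geneticin, 37°C, 7.5% CO2) were seeded into collagen-coated 96-well plates at about 50,000 cells/well. They grew to a confluent monolayer in 24 to 30 h before testing.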

[4] = molecular target: Neuronal acetylcholine receptor; alpha3/beta4 (Rattus norvegicus) (UniProt P04757+P12392); experiment: Partial agonist activity at rat alpha3beta4 nAChR expressed in […] cells assessed as increase of calcium influx by FLIPR assay relative to control; type: functional, cell-based; procedure, shortened: as §1
Rattus norvegicus [5] = organism: Rattus norvegicus; experiment: Selectivity ratio of Ki for rat alpha3beta4 nAChR to Ki for rat alpha4beta2 nAChR
Procedure, shortened: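 KXα3β4R2 or KXα4β2R2 cells grown in DMEM with 10% FBS and 0.4 mg/mL geneticin at 37°C under 7.5% CO2. Cells were scraped, homogenised in Tris buffer and spun at 20,000 x g to give membranes. […] Ki was obtained from IC50 by Cheng-Prusoff.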

Rattus norvegicus [6] = organism: Rattus norvegicus; experiment: Selectivity ratio of Ki for rat alpha3beta4 nAChR to Ki for alpha7 nAChR in rat brain membranes; type: cell membranes

Chain of Neuronal acetylcholine receptor; alpha4/beta2 (P09483 whole entry): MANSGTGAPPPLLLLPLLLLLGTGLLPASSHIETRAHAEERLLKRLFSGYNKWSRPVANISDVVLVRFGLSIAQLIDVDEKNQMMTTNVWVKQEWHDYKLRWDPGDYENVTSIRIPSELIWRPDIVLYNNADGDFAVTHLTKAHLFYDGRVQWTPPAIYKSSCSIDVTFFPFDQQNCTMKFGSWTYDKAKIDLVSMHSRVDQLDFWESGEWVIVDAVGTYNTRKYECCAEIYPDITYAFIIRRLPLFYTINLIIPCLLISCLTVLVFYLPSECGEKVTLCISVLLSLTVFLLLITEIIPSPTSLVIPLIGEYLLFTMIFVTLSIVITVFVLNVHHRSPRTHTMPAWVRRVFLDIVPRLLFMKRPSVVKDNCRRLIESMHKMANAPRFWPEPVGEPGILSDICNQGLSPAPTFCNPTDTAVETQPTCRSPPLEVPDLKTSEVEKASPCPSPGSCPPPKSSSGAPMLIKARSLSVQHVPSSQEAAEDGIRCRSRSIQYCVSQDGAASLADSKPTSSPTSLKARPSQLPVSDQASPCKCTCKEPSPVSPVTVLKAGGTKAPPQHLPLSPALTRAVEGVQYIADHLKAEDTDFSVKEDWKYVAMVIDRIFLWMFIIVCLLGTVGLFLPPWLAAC
Chain of Neuronal acetylcholine receptor; alpha4/beta2 (P12390 whole entry): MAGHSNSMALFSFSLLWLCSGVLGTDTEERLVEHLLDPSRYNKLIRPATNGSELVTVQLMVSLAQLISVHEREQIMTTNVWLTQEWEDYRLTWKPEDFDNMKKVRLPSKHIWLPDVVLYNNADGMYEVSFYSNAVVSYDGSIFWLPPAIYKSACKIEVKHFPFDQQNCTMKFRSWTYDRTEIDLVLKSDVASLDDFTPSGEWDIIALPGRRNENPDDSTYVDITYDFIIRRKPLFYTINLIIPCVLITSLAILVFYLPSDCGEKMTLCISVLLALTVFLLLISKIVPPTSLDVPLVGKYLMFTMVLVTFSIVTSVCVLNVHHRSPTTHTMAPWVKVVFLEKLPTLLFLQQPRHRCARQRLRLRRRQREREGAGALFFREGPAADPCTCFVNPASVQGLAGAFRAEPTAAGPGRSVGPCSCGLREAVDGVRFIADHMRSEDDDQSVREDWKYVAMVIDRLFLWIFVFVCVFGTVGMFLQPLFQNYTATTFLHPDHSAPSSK

O=C1Cc2ccccc2N1C1CC2CCCC(C1)N2 (stereo not given)
Ki [1]: > 100 µM

CC1CN(Cc2ccccc2)CCC1N1C(=O)Cc2ccccc21 (stereo not given)
Ki [2]: > 10 µM
Ki [1]: > 10 µM

CN1C2C=C(c3cccnc3)CC1CCC2 (stereo not given)
Ki [1]: 0.0104 µM
EC50 [3]: 4.8 µM
Emax [4]: 44%

CN1C2CCC1CC(N1C(=O)Cc3ccccc31)C2 (stereo not given)
Ki [1]: > 100 µM

CC(c1ccc(C2CCCCC2)cc1)N1CCC(N2C(=O)Cc3ccccc32)CC1 (stereo not given)
Ki [2]: > 10 µM
Ki [1]: > 10 µM

CN1CC2CC1CC(N1C(=O)Cc3ccccc31)C2 (stereo not given)
Ki [2]: > 10 µM
Ki [1]: > 10 µM

O=C1Cc2ccccc2N1C1CC2CC(C1)N(Cc1ccccc1)C2 (stereo not given)
Ki [2]: 1.84 µM
Ki [1]: > 10 µM

CN1C2CCCC1CC(N1C(=O)Cc3ccccc31)C2 (stereo not given)
Ki [1]: > 100 µM

CCC(C)(C)C1CCC(N2CCC(C3C(=O)Nc4ccccc43)CC2)CC1 (stereo not given)
Ki [2]: > 10 µM
Ki [1]: > 10 µM

C1=C(c2cccnc2)CC2CCC1CN2Cc1ccccc1 (stereo not given)
Ratio Ki (Rattus norvegicus [5]): 100
Ratio Ki (Rattus norvegicus [6]): 200
EC50 [3]: 2 µM
Emax [4]: 72%
